# Rce1 inh: yeast Ras-converting enzyme inhibition. yeast membranes, quenched prenylated peptide cleavage fluorescence. Q03530. AID 2563. calls only. 0.27% of 290,000 active;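 active = fall in fluorescence gain of 50% or more versus controls, with final raw signal at or below 3038400; inconclusive = same 50% fall but final raw signal above 3038400; inactive = fall in fluorescence gain under 50%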;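 note: plate controls were neutral control wells for no effect and wells lacking membranes for full effect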
# Target sequence (Q03530 whole entry, looked up): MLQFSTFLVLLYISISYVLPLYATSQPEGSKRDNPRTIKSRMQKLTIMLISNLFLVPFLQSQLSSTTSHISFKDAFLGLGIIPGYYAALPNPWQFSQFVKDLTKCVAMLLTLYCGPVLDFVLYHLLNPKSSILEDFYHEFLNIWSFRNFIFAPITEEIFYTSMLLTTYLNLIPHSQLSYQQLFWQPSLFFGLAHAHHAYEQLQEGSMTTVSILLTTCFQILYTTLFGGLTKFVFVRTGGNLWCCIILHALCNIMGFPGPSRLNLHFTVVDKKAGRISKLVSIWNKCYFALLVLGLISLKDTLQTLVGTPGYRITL
# CAL PDZ FP-1: inhibitors of human CAL PDZ peptide binding. purified CAL PDZ, TMR-peptide fluorescence polarization, 1 h. Q9HD26. inhibition, % at 20 µM. 0.02% of 330,000 active. AID 504414;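 active = highest replicate inhibition of at least 40%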;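 note: plate controls were DMSO neutral control wells for no effect and unlabeled competitor peptide control wells for full effect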
#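 material = purified tagged CAL PDZ domain construct (CerCALP) | compound dosing = 20 µM, one dose | times = 1 h at RT | measured by = fluorescence polarization from S- and P-plane intensities, G-factor corrected | read-out = inhibition from polarization loss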
# CAL PDZ FP-2: CAL PDZ (human) peptide binding inhibition | Q9HD26 | purified CAL PDZ, TMR-peptide fluorescence polarization, 1 h | inhibition, % at 24.9 µM | 0.92% of 300,000 active | AID 602252;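 active = mean inhibition of at least 30% with at least half of replicates also reaching 30%; inconclusive = no clear call, values can overlap the other calls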;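 note: 0% = DMSO neutral control and 100% = excess unlabeled competitor peptide PRC23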
# ARNT TACC3 PPI: ARNT/TACC3 interaction disruption. Q9Y6A5. AlphaScreen His-ARNT PAS-B/GST-TACC3 binding, luminescence; TACC3 fragment carries E629A point mutation. inhibition, % at 9.99 µM. 0.66% of 390,000 active;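 active = mean inhibition of replicates at least 50% and at least half of replicates each reaching 50%; inconclusive = half or more replicates reach 50% but mean below 50%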;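 note: 0% = complete ARNT plus TACC3 wells and 100% = ARNT alone without TACC3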
# AI-2 QS modul: modulators of Vibrio harveyi AI-2 quorum sensing system. 0.4% of 300,000 active. activity change, % at 7.5 µM. Vibrio harveyi JMH597 AI-2 luminescence/OD600 ratio, 9 h; active compounds read low; strain lacks LuxN and CqsS sensors; 0 = neutral-control median; in the data active = activity change below about -75%, passing the limit was not always enough; inconclusive = no clear call, values can overlap the other calls;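 note: luminescence divided by OD600 gain over 9 h not by final OD600 alone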
# JMH597 growth: retest: blocks Vibrio harveyi JMH597 growth | growth inhibition, % at 7.5 µM | 1% of 750 active | OD600 absorbance, 9 h; lacks LuxN and CqsS sensors | AID 2726 | shares compounds with AI-2 QS modul;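 active = every replicate shows growth inhibition above 50%; inconclusive = at least half, but not all, replicates pass that cutoff; inactive = fewer than half of replicates pass it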
# BB721 lum counter: retest counter-screen: lowers luminescence of constitutive-QS Vibrio harveyi BB721; inhibition, % at 7.5 µM; shares compounds with AI-2 QS modul; 9 h; 95% of 750 active;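 active = inhibition above about 80% in every replicate, not just on average, limit read from the data; inconclusive = at least half of replicates past the limit, but not all; inactive = fewer than half of replicates past the limit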
# BB721 growth rt: retest: inhibitors of Vibrio harveyi BB721 growth. shares compounds with AI-2 QS modul. OD600 absorbance, 9 h. growth inhibition, % at 7.5 µM. 3% of 750 active;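 active = every replicate shows growth inhibition above 50%; inconclusive = at least half but not all replicates above 50% inhibition; inactive = under half of replicates above 50% inhibition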
# JMH597 AI-2 mod: Vibrio harveyi AI-2 signaling luminescence modulation – JMH597 strain, confirmation | shares compounds with AI-2 QS modul | Vibrio harveyi JMH597 AI-2 quorum sensing luminescence, 9 h; luxN and CqsS knockout, AI-2 only | inhibition, % at 7.5 µM | 97% of 750 active | AID 2736;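 active = every replicate shows more than 75% inhibition of signal versus neutral control wells; inconclusive = half to three quarters of replicates exceed 75% inhibition; inactive = fewer than half of replicates exceed 75% inhibition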
# * marks the source's active call; other numbers are inactive results; i = inactive; ? = inconclusive; . = not tested or not shown; + = active, no number. In the library only some 1.7% were active in any assay of this set; here they are far more common.
SMILES,Rce1 inh,CAL PDZ FP-1,CAL PDZ FP-2,ARNT TACC3 PPI,AI-2 QS modul,others
COc1ccc(CSc2nc3ccccc3[nH]2)cc1,i,-4,-3,-10,-85*,JMH597 growth=21;BB721 lum counter=92*;BB721 growth rt=-14;JMH597 AI-2 mod=96*
COc1ccccc1/C=C\C=N\n1c(C2CCCCC2)n[nH]c1=S,i,-3,4,1,?,JMH597 growth=24;BB721 lum counter=94*;BB721 growth rt=24;JMH597 AI-2 mod=97*
COc1ccc(OCC(=O)Nc2ccc(S(=O)(=O)N3CCCC3)cc2)cc1,i,-2,-3,13,?,JMH597 growth=24;BB721 lum counter=95*;BB721 growth rt=28;JMH597 AI-2 mod=99*
Cc1ccc(-c2nn(-c3ccccc3)cc2/C=N/n2c(-c3ccncc3)n[nH]c2=S)cc1,i,0,-5,1,12,
CCCNC(=O)N1C[C@@H]2[C@H](c3ccccc31)[C@H](CO)N2CC1CCCC1,.,.,.,-5,.,
COc1ccccc1NC(=O)c1c(C)oc2c1CCCC2,i,-1,-4,0,13,
Cc1ccccc1C(=O)O/N=C(\N)Cc1cccs1,i,-1,-4,-4,-87*,JMH597 growth=-7;BB721 lum counter=95*;BB721 growth rt=-8;JMH597 AI-2 mod=96*
COc1ccc(NC(=O)CSCC(=O)N(C)CC(=O)Nc2ccc(Cl)c(C(F)(F)F)c2)cc1,i,-2,-3,-2,-80*,JMH597 growth=24;BB721 lum counter=89*;BB721 growth rt=-18;JMH597 AI-2 mod=91*
Cc1ccc(Cn2cc(-c3ccccc3)nn2)cc1,i,-2,-1,-7,-95*,JMH597 growth=-2;BB721 lum counter=98*;BB721 growth rt=-4;JMH597 AI-2 mod=99*
Cc1ccc(NC(Cc2cc(C)no2)c2ccccc2)cc1 (centres undefined),i,1,-2,27,5,
O=[N+]([O-])c1ccc(NCCCNS(=O)(=O)c2ccccc2)cc1,i,0,27,0,?,JMH597 growth=11;BB721 lum counter=97*;BB721 growth rt=6;JMH597 AI-2 mod=97*
O=C(CSc1nnc(-c2ccc(S(=O)(=O)N3CCCC3)cc2)o1)NCc1ccco1,i,-1,.,1,-83*,JMH597 growth=23;BB721 lum counter=84*;BB721 growth rt=19;JMH597 AI-2 mod=90*
O=C(NCc1cccs1)Nc1ccc(Cl)cc1,i,1,3,.,?,JMH597 growth=34;BB721 lum counter=94*;BB721 growth rt=60*;JMH597 AI-2 mod=91*
Brc1cccc(CNc2nc3ccccc3n2CCN2CCOCC2)c1,i,-3,-3,1,27,
CCN(C(=O)COc1ccccc1C(=O)NCc1ccccc1)C1CCS(=O)(=O)C1 (centres undefined),.,1,5,-4,.,
O=C(Cn1c(=O)oc2cc(S(=O)(=O)N3CCCC3)ccc21)NCc1ccccn1,i,1,3,13,-97*,JMH597 growth=6;BB721 lum counter=99*;BB721 growth rt=-52;JMH597 AI-2 mod=99*
CCOC(=O)C1=C(C)N=c2s/c(=C/c3ccco3)c(=O)n2C1c1cccc(OC)c1 (centres undefined),i,.,.,.,5,
O=C(O)c1ccc(N/N=C/c2cc3c(cc2[N+](=O)[O-])OCO3)cc1,i,0,0,1,?,JMH597 growth=26;BB721 lum counter=93*;BB721 growth rt=15;JMH597 AI-2 mod=94*
CCOc1ccc(NC(=O)CN(C)Cc2ccc3c(c2)OCO3)cc1S(=O)(=O)N1CCCC1,.,-1,-3,-1,.,
Cc1ccc(S(=O)(=O)N(C#N)c2nc(C)cc(C)n2)cc1,i,1,-2,-12,5,
Nc1cc2nsnc2cc1Br,i,-4,-10,-130,25,
O=C(Cn1cccc1)NC1CCCCCC1,i,-2,4,-8,-1,
O=C(Nc1ccc(F)cc1)N1CCCCN2[C@@H](CO)[C@H](c3ccc(C#Cc4ccccc4)cc3)[C@@H]2C1,.,.,.,-9,.,
O=C(CN1C(=O)c2cccnc2Oc2ccc(Cl)cc21)NC1CCCC1,i,-2,-2,6,-1,
Cc1ccccc1C(=O)Nc1cccc(NC(=O)c2ccccc2[N+](=O)[O-])c1,i,0,0,0,9,
SMILES,Rce1 inh,CAL PDZ FP-1,CAL PDZ FP-2,ARNT TACC3 PPI,AI-2 QS modul,others
O=C(NCCc1ccco1)c1cc(COc2cccc(C(F)(F)F)c2)on1,.,-1,-5,3,-84*,JMH597 growth=31;BB721 lum counter=82*;BB721 growth rt=-195;JMH597 AI-2 mod=92*
CC12CN3CC(C)(CN(C1)C3c1ccccc1)C2O (centres undefined),i,0,4,-11,2,
c1ccc(-c2noc(CSc3nc4ccccc4o3)n2)cc1,i,-1,-6,-8,?,JMH597 growth=-3;BB721 lum counter=87*;BB721 growth rt=-34;JMH597 AI-2 mod=94*
COC(=O)c1cccc(NC(=S)NCc2ccc(Cl)cc2)c1,i,-2,-1,-6,-83*,JMH597 growth=-24;BB721 lum counter=90*;BB721 growth rt=3;JMH597 AI-2 mod=92*
Oc1ccc(/C=N/N2CCN(c3ccccn3)CC2)cc1,i,-2,-2,-4,24,
CCC(=O)N(C)C[C@H]1Oc2ncc(Br)cc2C(=O)N([C@@H](C)CO)C[C@@H]1C,.,.,.,-7,.,
O=C(Nc1ncn[nH]1)C(F)(F)C(F)F,i,-1,-1,27,31,
N#Cc1ccc(CSc2nnc(-c3ccccn3)n2-c2ccccc2)cc1,i,-1,2,12,16,
O=C(NCCc1ccccc1)c1ccccc1NS(=O)(=O)N1CCCC1,i,-6,-5,0,11,
Cc1ccc(CSc2nnc(-c3cccnc3)n2N)cc1,i,-1,.,-4,-90*,JMH597 growth=-8;BB721 lum counter=96*;BB721 growth rt=-1;JMH597 AI-2 mod=97*
O=C(COC(=O)c1ccc(O)cc1O)Nc1ccc2ccccc2c1,.,0,4,1,.,
Cc1ccc(CCC(=O)Nc2ccc([N+](=O)[O-])cc2)o1,i,3,-3,.,-91*,JMH597 growth=9;BB721 lum counter=97*;BB721 growth rt=-14;JMH597 AI-2 mod=98*
CCC(C)NCCOc1ccc(C)cc1[N+](=O)[O-] (centres undefined),i,-1,-2,-6,-4,
CC(=O)Nc1ccc(S(=O)(=O)N2CCSC2c2ccccc2Cl)cc1 (centres undefined),i,-2,-6,1,4,
COc1cccc(OCc2cc(/C=N/Nc3ccc(C(=O)O)cc3)ccc2OC)c1,i,0,-8,11,-84*,JMH597 growth=19;BB721 lum counter=92*;BB721 growth rt=5;JMH597 AI-2 mod=95*
Cc1ccc(SCCNS(=O)(=O)c2ccc(F)cc2)cc1,i,.,-2,-2,-94*,JMH597 growth=27;BB721 lum counter=94*;BB721 growth rt=-141;JMH597 AI-2 mod=95*
COc1ccc(NC(=O)Cc2nnc(SCC(=O)Nc3ccccc3)n2C)cc1,i,0,-5,-23,?,JMH597 growth=0;BB721 lum counter=2;BB721 growth rt=0;JMH597 AI-2 mod=1

# Compound activity from PubChem BioAssay.
